Measured values reported in ChEMBL document CHEMBL4823332, “Discovery and Development of Cyclic Peptide Inhibitors of CIB1” (ACS Med Chem Lett, 2021).
Values belong to the molecule of their own block, whether it stands above or below them. Active and inactive are the calls of the source. The rule behind the calls is not given here. Starred links: 1 amine or outer side, 2 acyl side, 3 side chain; linkers in the order of their positions; H or OH if unused. Positions of bridges follow the written chain, without caps; N, C: chain ends. Non-standard residues stand in square brackets, D forms with d. Residues, ends and D or L forms follow the SMILES beside them. *: point of attachment. NH(CH2CH2O)2(CH2)6Cl = ClCCCCCCOCCOCCN*; NMeY = CN[C@@H](Cc1ccc(O)cc1)C(=O)O; Suc = O=C(CCC(=O)[*:2])[*:1]; hLeu = CC(C)CC[C@H](N)C(=O)O; Nle = CCCC[C@H](N)C(=O)O

Assays:
[1] = Cytotoxicity against human MDA-MB-231 cells assessed as cell death at 30 uM incubated for 24 hrs by trypan blue assay; type: cell-based; settings: mda-mb-231, 24 h
[2] = molecular target: T1, Calcium and integrin-binding protein 1 (Homo sapiens) (UniProt Q99828); experiment: Inhibition of CIB1 in human MDA-MB-231 cells assessed as reduction in pAKT level after 6 to 24 hrs by Western blotting analysis; type: cell-based; settings: time 6-24 hrs
T1 sequence (whole entry): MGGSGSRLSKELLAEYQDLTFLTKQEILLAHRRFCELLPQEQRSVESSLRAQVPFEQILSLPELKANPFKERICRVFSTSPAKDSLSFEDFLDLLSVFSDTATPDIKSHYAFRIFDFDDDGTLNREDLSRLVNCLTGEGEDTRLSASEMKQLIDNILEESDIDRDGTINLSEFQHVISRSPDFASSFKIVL
How it was run: (§1)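 Cells were treated with peptide for 6 h and for 24 h alongside a DMSO vehicle control. Lysates were then immunoblotted for phospho-AKT, phospho-ERK and CIB1, and the levels were compared with the DMSO-treated cells.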

[3] = molecular target: T1, Calcium and integrin-binding protein 1 (Homo sapiens); experiment: Inhibition of CIB1 in human MDA-MB-468 cells assessed as reduction in CIB1 level after 6 hrs by Western blotting analysis; type: cell-based; how it was run: as §1
[4] = molecular target: T1, Calcium and integrin-binding protein 1 (Homo sapiens); experiment: Inhibition of CIB1 in human MDA-MB-231 cells assessed as reduction in CIB1 level after 6 hrs by Western blotting analysis; type: cell-based; how it was run: as §1
[5] = molecular target: T1, Calcium and integrin-binding protein 1 (Homo sapiens); experiment: Inhibition of CIB1 in human MDA-MB-468 cells assessed as reduction in pAKT level after 6 to 24 hrs by Western blotting analysis; type: cell-based; settings: time 6-24 hrs; how it was run: as §1
[6] = test system: MDA-MB-468; experiment: Cytotoxicity against human MDA-MB-468 cells assessed as cell death at 30 uM incubated for 24 hrs by trypan blue assay; type: functional
[7] = molecular target: T1, Calcium and integrin-binding protein 1 (Homo sapiens); experiment: Inhibition of CIB1 in human MDA-MB-231 cells assessed as reduction in pERK level after 6 to 24 hrs by Western blotting analysis; type: cell-based; settings: time 6-24 hrs; how it was run: as §1
[8] = molecular target: T2, Calcium and integrin-binding protein 1 (Homo sapiens, UniProt Q99828); experiment: Displacement of Alexa Fluor 647 labelled UNC10245092 peptide from CIB1 (unknown origin) preincubated for 20 mins followed by Alexa-CIB1 phage peptide addition and measured after 20 to 30 mins by TR-FRET assay
T2 sequence (Q99828 whole entry): T1 sequence (whole entry)

[9] = Stability in human MDA-MB-468 cell lysates assessed as compound remaining at 150 uM after 24 hrs by LCMS method; type: ADME, subcellular; settings: read-out: Stabilty
How it was run: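 Peptides were incubated in MDA-MB-468 cell lysates at 37 °C.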

[10] = molecular target: T1, Calcium and integrin-binding protein 1 (Homo sapiens); experiment: Inhibition of CIB1 in human MDA-MB-468 cells assessed as reduction in pERK level after 6 to 24 hrs by Western blotting analysis; type: cell-based; settings: time 6-24 hrs; how it was run: as §1
[11] = molecular target: T2, Calcium and integrin-binding protein 1; experiment: Binding affinity to full length CIB1 (unknown origin) at 300 uM by isothermal titration calorimetry
[12] = molecular target: T1, Calcium and integrin-binding protein 1 (Homo sapiens); experiment: Inhibition of CIB1 in human MDA-MB-468 cells assessed as reduction in AKT activity after 6 to 24 hrs by Western blotting analysis; type: cell-based; settings: time 6-24 hrs; how it was run: as §1
[13] = molecular target: T1, Calcium and integrin-binding protein 1 (Homo sapiens); experiment: Inhibition of CIB1 in human MDA-MB-468 cells assessed as reduction in ERK activity after 6 to 24 hrs by Western blotting analysis; type: cell-based; settings: time 6-24 hrs; how it was run: as §1
[14] = molecular target: T1, Calcium and integrin-binding protein 1 (Homo sapiens); experiment: Inhibition of CIB1 in human MDA-MB-231 cells assessed as reduction in ERK activity after 6 to 24 hrs by Western blotting analysis; type: cell-based; settings: time 6-24 hrs; how it was run: as §1
[15] = molecular target: T1, Calcium and integrin-binding protein 1 (Homo sapiens); experiment: Inhibition of CIB1 in human MDA-MB-231 cells assessed as reduction in AKT activity after 6 to 24 hrs by Western blotting analysis; type: cell-based; settings: time 6-24 hrs; how it was run: as §1

SMILES: CSCC[C@H](NC(=O)[C@H](C)NC(=O)CNC(=O)[C@H](Cc1ccc(O)cc1)NC(=O)[C@H](Cc1c[nH]c2ccccc12)NC(=O)[C@H](Cc1ccccc1)NC(=O)[C@H](CO)NC(=O)CNC(=O)CNC(=O)[C@H](CC(=O)O)NC(=O)[C@H](CCC(=O)O)NC(=O)[C@H](CCC(N)=O)NC(=O)[C@@H]1CCCN1C(=O)[C@H](CCCNC(=N)N)NC(=O)[C@H](CCCNC(=N)N)NC(=O)[C@H](CCCNC(=N)N)NC(=O)[C@H](CCC(N)=O)NC(=O)[C@H](CCCNC(=N)N)NC(=O)[C@H](CCCNC(=N)N)NC(=O)[C@H](CCCCN)NC(=O)[C@H](CCCCN)NC(=O)[C@H](CCCNC(=N)N)NC(=O)CNC(=O)CCC(=O)NCCOCCOCCCCCCCl)C(=O)N[C@@H](CCCCN)C(=O)N[C@@H](C)C(=O)N[C@@H](CC(C)C)C(=O)N[C@@H](Cc1ccc(O)cc1)C(=O)NCC(N)=O ({NH(CH2CH2O)2(CH2)6Cl-Suc}-GRKKRRQRRRPQEDGGSFWYGAMKALYG-NH2)
Activity [1]: 9.6%
inhibition [2]: Active
inhibition [3]: Active
inhibition [4]: Active
inhibition [5]: Active
Activity [6]: 57.1%
inhibition [7]: Active
IC50 [8]: 150 nM
remaining at 24 h, 150 µM [9]: 0%
inhibition [10]: Active

SMILES: CSCC[C@H](NC(=O)[C@H](C)NC(=O)CNC(=O)[C@H](Cc1ccc(O)cc1)NC(=O)[C@H](Cc1c[nH]c2ccccc12)NC(=O)[C@H](Cc1ccccc1)NC(=O)[C@H](CO)NC(=O)CNC(=O)CNC(=O)[C@H](CC(=O)O)NC(=O)[C@H](CCC(=O)O)NC(=O)CCC(=O)NCCOCCOCCCCCCCl)C(=O)N[C@@H](CCCCN)C(=O)N[C@@H](C)C(=O)N[C@@H](CC(C)C)C(=O)N[C@@H](Cc1ccc(O)cc1)C(=O)NCC(N)=O ({NH(CH2CH2O)2(CH2)6Cl-Suc}-EDGGSFWYGAMKALYG-NH2)
Activity [1]: 9.5%
Kd [11]: 29.4 nM
Activity [6]: 1.7%
IC50 [8]: 46 nM

SMILES: CSCC[C@H](NC(=O)[C@H](C)NC(=O)CNC(=O)[C@H](Cc1ccc(O)cc1)NC(=O)[C@H](C)NC(=O)[C@H](Cc1ccccc1)NC(=O)[C@H](CO)NC(=O)CNC(=O)CNC(=O)[C@H](CC(=O)O)NC(=O)[C@H](CCC(=O)O)NC(=O)[C@H](CCC(N)=O)NC(=O)[C@@H]1CCCN1C(=O)[C@H](CCCNC(=N)N)NC(=O)[C@H](CCCNC(=N)N)NC(=O)[C@H](CCCNC(=N)N)NC(=O)[C@H](CCC(N)=O)NC(=O)[C@H](CCCNC(=N)N)NC(=O)[C@H](CCCNC(=N)N)NC(=O)[C@H](CCCCN)NC(=O)[C@H](CCCCN)NC(=O)[C@H](CCCNC(=N)N)NC(=O)CNC(=O)CCC(=O)NCCOCCOCCCCCCCl)C(=O)N[C@@H](CCCCN)C(=O)N[C@@H](C)C(=O)N[C@@H](CC(C)C)C(=O)N[C@@H](C)C(=O)NCC(N)=O ({NH(CH2CH2O)2(CH2)6Cl-Suc}-GRKKRRQRRRPQEDGGSFAYGAMKALAG-NH2)
Activity [1]: 1.9%
Activity [6]: 1.1%
IC50 [8]: > 10000 nM
remaining at 24 h, 150 µM [9]: 0%

SMILES: CC[C@H](C)[C@@H]1NC(=O)[C@H](CC(C)C)NC(=O)[C@H](Cc2c[nH]c3ccccc23)NC(=O)[C@H](Cc2ccc(O)cc2)NC(=O)[C@@H]2CCCN2C(=O)[C@H](CCC(N)=O)NC(=O)[C@H](C)NC(=O)[C@H](Cc2ccc(O)cc2)NC(=O)CSC[C@@H](C(N)=O)NC(=O)[C@H](Cc2c[nH]c3ccccc23)NC(=O)[C@H](CC(N)=O)NC1=O ({CH2CO}-YAQPYWLINWC-NH2; thioether N-11)
Activity [1]: 1.5%
Activity [6]: 2.7%
IC50 [8]: 9 nM
remaining at 24 h, 150 µM [9]: 21.9%

SMILES: CCCC[C@@H]1NC(=O)[C@H](Cc2ccc(O)cc2)NC(=O)CSC[C@@H](C(N)=O)NC(=O)[C@H](Cc2c[nH]c3ccccc23)NC(=O)[C@H](CC(C)C)NC(=O)[C@H]([C@@H](C)CC)NC(=O)[C@H](CC(C)C)NC(=O)[C@H](Cc2c[nH]c3ccccc23)NC(=O)[C@H](Cc2ccc(O)cc2)NC(=O)[C@@H]2CCCN2C(=O)[C@H](CCC(N)=O)NC1=O ({CH2CO}-Y[Nle]QPYWLILWC-NH2; thioether N-11)
Activity [1]: 1.1%
Activity [6]: 3.4%
IC50 [8]: 59 nM
remaining at 24 h, 150 µM [9]: 62.2%

SMILES: CC[C@H](C)[C@@H]1NC(=O)[C@H](CC(C)C)NC(=O)[C@H](Cc2c[nH]c3ccccc23)NC(=O)[C@H](Cc2ccc(O)cc2)NC(=O)[C@@H]2CCCN2C(=O)[C@H](CCC(N)=O)NC(=O)[C@H](CCCCN)NC(=O)[C@H](Cc2ccc(O)cc2)NC(=O)CSC[C@@H](C(N)=O)NC(=O)[C@H](Cc2c[nH]c3ccccc23)NC(=O)[C@H](CC(N)=O)NC1=O ({CH2CO}-YKQPYWLINWC-NH2; thioether N-11)
inhibition [12]: inactive
Activity [1]: 2%
Kd [11]: 6 nM
inhibition [13]: inactive
inhibition [3]: inactive
inhibition [14]: inactive
inhibition [15]: inactive
inhibition [4]: inactive
Activity [6]: 2.7%
IC50 [8]: 12 nM
remaining at 24 h, 150 µM [9]: 48.6%

IC50 [8]: 76 nM
SMILES: CC[C@H](C)[C@@H]1NC(=O)[C@H](CC(C)C)NC(=O)[C@H](Cc2c[nH]c3ccccc23)NC(=O)[C@H](Cc2ccc(O)cc2)NC(=O)[C@@H]2CCCN2C(=O)[C@H](CCC(N)=O)NC(=O)[C@H](CCCCN)NC(=O)[C@H](Cc2ccc(O)cc2)NC(=O)CSC[C@@H](C(N)=O)NC(=O)[C@H](Cc2c[nH]c3ccccc23)NC(=O)[C@H](C)NC1=O ({CH2CO}-YKQPYWLIAWC-NH2; thioether N-11)

IC50 [8]: 470 nM
SMILES: CC[C@H](C)[C@@H]1NC(=O)[C@H](CC(C)C)NC(=O)[C@H](Cc2c[nH]c3ccccc23)NC(=O)[C@H](C)NC(=O)[C@@H]2CCCN2C(=O)[C@H](CCC(N)=O)NC(=O)[C@H](CCCCN)NC(=O)[C@H](Cc2ccc(O)cc2)NC(=O)CSC[C@@H](C(N)=O)NC(=O)[C@H](Cc2c[nH]c3ccccc23)NC(=O)[C@H](CC(N)=O)NC1=O ({CH2CO}-YKQPAWLINWC-NH2; thioether N-11)

IC50 [8]: 1800 nM
SMILES: CC[C@H](C)[C@@H]1NC(=O)[C@H](CC(C)C)NC(=O)[C@H](Cc2c[nH]c3ccccc23)NC(=O)[C@H](Cc2ccc(O)cc2)N(C)C(=O)[C@@H]2CCCN2C(=O)[C@H](CCC(C)C)NC(=O)[C@H](C)NC(=O)[C@H](Cc2ccc(O)cc2)N(C)C(=O)CSC[C@@H](C(N)=O)NC(=O)[C@H](Cc2c[nH]c3ccccc23)NC(=O)[C@H](CC(N)=O)NC1=O ({CH2CO}-[NMeY]A[hLeu]P[NMeY]WLINWC-NH2; thioether N-11)
